{"source": "ChEMBL document CHEMBL4680257", "about": "“Discovery of novel NF-кB inhibitor based on scaffold hopping: 1,4,5,6,7,8-hexahydropyrido[4,3-d]pyrimidine” (Eur J Med Chem, 2020)", "key": {"SMMC-7721 [1]": {"tested_on": "SMMC-7721", "experiment": "Induction of apoptosis in human SMMC-7721 cells assessed as late apoptotic cells at 1 uM incubated for 24 hrs by annexin V-FITC and PI staining based flow cytometry analysis (reference value: 5.4 %)", "assay_type": "functional", "procedure,_shortened": "(§1)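 Cells seeded at 2×10^5 per well and treated 24 h with 1.0, 2.0 or 4.0 µM, or DMSO. Harvested, washed twice in cold PBS, resuspended at 1×10^5 cells/mL in buffer. Stained with Annexin V-FITC plus propidium iodide for 15 min at room temperature in the dark, then analysed by flow cytometry.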"}, "SMMC-7721 [2]": {"tested_on": "SMMC-7721", "experiment": "Induction of apoptosis in human SMMC-7721 cells assessed as viable cells at 1 uM incubated for 24 hrs by annexin V-FITC and PI staining based flow cytometry analysis (reference value: 93.3 %)", "assay_type": "functional", "settings": "read-out: Activity", "procedure,_shortened": "as §1"}, "SMMC-7721 [3]": {"tested_on": "SMMC-7721", "experiment": "Induction of apoptosis in human SMMC-7721 cells incubated for 24 hrs by annexin V-FITC and PI staining based flow cytometry analysis", "assay_type": "functional, cell-based", "settings": "dose 1-4 µM", "procedure,_shortened": "as §1"}, "RAW264.7 [4]": {"tested_on": "RAW264.7", "experiment": "Inhibition of NF-kappaB in mouse RAW264.7 cells assessed as reduction in LPS-induced p65 nuclear translocation at 4 uM pretreated with LPS for 15 mins followed by compound addition and measured after 2 hrs by DAPI staining based fluorescence microscopy", "settings": "time 135.0 min"}, "RAW264.7 [5]": {"tested_on": "RAW264.7", "experiment": "Antiinflammatory activity against mouse RAW264.7 cells assessed as LPS-induced IL-6 at 5 uM pretreated for 2 hrs followed by LPS stimulation and measured after 22 hrs by ELISA relative to control (reference value: 0 %)", "assay_type": "functional", "settings": "time 24 hrs"}, "RAW264.7 [6]": {"tested_on": "RAW264.7", "experiment": "Inhibition of NF-kappaB in mouse RAW264.7 cells assessed as reduction in LPS-induced IkappaBalpha phosphorylation incubated for 1 hr followed by LPS stimulation and measured after 30 mins by Western blot analysis", "assay_type": "cell-based", "settings": "dose 1-4 µM", "procedure,_shortened": "(§2)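 RAW264.7 incubated 1 h with compound (1.0, 2.0, 4.0 µM), then LPS 1.0 µg/mL for 30 min before extraction. Lysates blotted to nitrocellulose and probed overnight at 4 °C for total and phospho forms of p65, IκBα, Akt, ERK1/2, JNK and p38; secondary antibody 2 h at room temperature. ECL detection, normalized to GAPDH, mean ± SD of triplicate tests.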"}, "HepG2 [7]": {"tested_on": "HepG2", "experiment": "Induction of apoptosis in human HepG2 cells assessed as decrease in Bcl-2 expression incubated for 24 hrs by Western blot analysis", "assay_type": "functional, cell-based", "settings": "dose 1-4 µM", "procedure,_shortened": "(§3)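 HepG2 exposed to 1.0, 2.0 or 4.0 µM for 24 h. Lysates separated by electrophoresis and blotted onto nitrocellulose. Probed overnight at 4 °C with anti-Bcl-2, anti-BAX or anti-cleaved caspase-3, then 2 h at room temperature with anti-mouse/rabbit IgG. ECL detection, GAPDH as loading control; quantified from more than three separate experiments.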"}, "HepG2 [8]": {"tested_on": "HepG2", "experiment": "Inhibition of NF-kappaB in human HepG2 cells assessed as reduction in TNFalpha-induced p65 nuclear translocation at 4 uM pretreated with TNFalpha for 15 mins followed by compound addition and measured after 2 hrs by DAPI staining based fluorescence microscopy", "settings": "time 135.0 min"}, "SMMC-7721 [9]": {"tested_on": "SMMC-7721", "experiment": "Induction of apoptosis in human SMMC-7721 cells assessed as early apoptotic cells at 1 uM incubated for 24 hrs by annexin V-FITC and PI staining based flow cytometry analysis (reference value: 0.3 %)", "assay_type": "functional", "procedure,_shortened": "as §1"}, "HepG2 [10]": {"tested_on": "HepG2", "experiment": "Induction of apoptosis in human HepG2 cells assessed as early apoptotic cells at 4 uM incubated for 24 hrs by annexin V-FITC and PI staining based flow cytometry analysis (reference value: 0.2 %)", "assay_type": "functional", "procedure,_shortened": "as §1"}, "RAW264.7 [11]": {"tested_on": "RAW264.7", "experiment": "Inhibition of NF-kappaB in mouse RAW264.7 cells assessed as reduction in LPS-induced p38 phosphorylation at 1 to 4 uM incubated for 1 hr followed by LPS stimulation and measured after 30 mins by Western blot analysis", "assay_type": "cell-based", "settings": "dose 1-4 µM", "procedure,_shortened": "as §2"}, "HepG2 [12]": {"tested_on": "HepG2", "experiment": "Induction of apoptosis in human HepG2 cells assessed as viable cells at 4 uM incubated for 24 hrs by annexin V-FITC and PI staining based flow cytometry analysis (reference value: 94.2 %)", "assay_type": "functional", "settings": "read-out: Activity", "procedure,_shortened": "as §1"}, "RAW264.7 [13]": {"tested_on": "RAW264.7", "experiment": "Inhibition of NF-kappaB in mouse RAW264.7 cells assessed as reduction in LPS-induced JNK phosphorylation at 1 to 4 uM incubated for 1 hr followed by LPS stimulation and measured after 30 mins by Western blot analysis", "assay_type": "cell-based", "settings": "dose 1-4 µM", "procedure,_shortened": "as §2"}, "RAW264.7 [14]": {"tested_on": "RAW264.7", "experiment": "Inhibition of NF-kappaB in mouse RAW264.7 cells assessed as reduction in LPS-induced ERK phosphorylation at 1 to 4 uM incubated for 1 hr followed by LPS stimulation and measured after 30 mins by Western blot analysis", "assay_type": "cell-based", "settings": "dose 1-4 µM", "procedure,_shortened": "as §2"}, "HepG2 [15]": {"tested_on": "HepG2", "experiment": "Induction of apoptosis in human HepG2 cells assessed as late apoptotic cells at 4 uM incubated for 24 hrs by annexin V-FITC and PI staining based flow cytometry analysis (reference value: 4.8 %)", "assay_type": "functional", "procedure,_shortened": "as §1"}, "HepG2 [16]": {"tested_on": "HepG2", "experiment": "Induction of apoptosis in human HepG2 cells assessed as early apoptotic cells at 1 uM incubated for 24 hrs by annexin V-FITC and PI staining based flow cytometry analysis (reference value: 0.2 %)", "assay_type": "functional", "procedure,_shortened": "as §1"}, "SMMC-7721 [17]": {"tested_on": "SMMC-7721", "experiment": "Induction of apoptosis in human SMMC-7721 cells assessed as necrotic cells at 4 uM incubated for 24 hrs by annexin V-FITC and PI staining based flow cytometry analysis (reference value: 1 %)", "assay_type": "functional", "procedure,_shortened": "as §1"}, "HepG2 [18]": {"tested_on": "HepG2", "experiment": "Inhibition of NF-kappaB in human HepG2 cells assessed as reduction in TNFalpha-induced p65 nuclear translocation at 4 uM pretreated with LPS for 15 mins followed by compound addition and measured after 2 hrs by DAPI staining based fluorescence microscopy", "assay_type": "cell-based", "settings": "time 135.0 min, in the assay text read “pretreated with TNF-alpha” for “pretreated with LPS”", "procedure,_shortened": "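HepG2 exposed to TNF-α (10 ng/mL) for 15 min, then 4.0 µM compound for 2 h. Fixed at room temperature and blocked with 3% BSA. Anti-p65 (1:200) overnight at 4 °C, then secondary (1:200) for 30 min at room temperature. Nuclei stained with DAPI; p65 location imaged on a high-content fluorescence system. Repeated three times.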"}, "SMMC-7721 [19]": {"tested_on": "SMMC-7721", "experiment": "Induction of apoptosis in human SMMC-7721 cells assessed as viable cells at 4 uM incubated for 24 hrs by annexin V-FITC and PI staining based flow cytometry analysis (reference value: 93.3 %)", "assay_type": "functional", "settings": "read-out: Activity", "procedure,_shortened": "as §1"}, "HepG2 [20]": {"tested_on": "HepG2", "experiment": "Induction of apoptosis in human HepG2 cells assessed as necrotic cells at 4 uM incubated for 24 hrs by annexin V-FITC and PI staining based flow cytometry analysis (reference value: 0.8 %)", "assay_type": "functional", "procedure,_shortened": "as §1"}, "HepG2 [21]": {"tested_on": "HepG2", "experiment": "Induction of apoptosis in human HepG2 cells assessed as increase in Bax expression incubated for 24 hrs by Western blot analysis", "assay_type": "functional, cell-based", "settings": "dose 1-4 µM", "procedure,_shortened": "as §3"}, "RAW264.7 [22]": {"tested_on": "RAW264.7", "experiment": "Inhibition of NF-kappaB in mouse RAW264.7 cells assessed as reduction in LPS-induced Akt phosphorylation at 1 to 4 uM incubated for 1 hr followed by LPS stimulation and measured after 30 mins by Western blot analysis", "assay_type": "cell-based", "settings": "dose 1-4 µM", "procedure,_shortened": "as §2"}}, "note": "Active and inactive are the calls of the source. No cut-off for these calls is given here."}
{"smiles": "Cl.NC1=NC(c2cccc(F)c2)C2=C(N1)/C(=C/c1cccc(F)c1)CN(S(=O)(=O)c1ccc(C(F)(F)F)cc1)C2", "note": "(configuration not stated)", "values": [{"measurement": "Activity", "setting": "SMMC-7721 [1]", "value": 15.1, "unit": "%"}, {"measurement": "viability at 1 µM", "setting": "SMMC-7721 [2]", "value": 80.8, "unit": "%"}, {"measurement": "Activity", "setting": "SMMC-7721 [3]", "value": "Dose-dependent effect"}, {"measurement": "inhibition", "setting": "RAW264.7 [4]", "value": "Active"}, {"measurement": "inhibition at 5 µM", "setting": "RAW264.7 [5]", "value": 86.8, "unit": "%"}, {"measurement": "inhibition", "setting": "RAW264.7 [6]", "value": "Dose-dependent effect"}, {"measurement": "Activity", "setting": "HepG2 [7]", "value": "Dose-dependent effect"}, {"measurement": "inhibition", "setting": "HepG2 [8]", "value": "Active"}, {"measurement": "Activity", "setting": "SMMC-7721 [9]", "value": 3.2, "unit": "%"}, {"measurement": "Activity", "setting": "HepG2 [10]", "value": 49.8, "unit": "%"}, {"measurement": "inhibition", "setting": "RAW264.7 [11]", "value": "Active"}, {"measurement": "viability at 4 µM", "setting": "HepG2 [12]", "value": 30.6, "unit": "%"}, {"measurement": "inhibition", "setting": "RAW264.7 [13]", "value": "Active"}, {"measurement": "inhibition", "setting": "RAW264.7 [14]", "value": "Active"}, {"measurement": "Activity", "setting": "HepG2 [15]", "value": 18.5, "unit": "%"}, {"measurement": "Activity", "setting": "HepG2 [16]", "value": 53.4, "unit": "%"}, {"measurement": "Activity", "setting": "SMMC-7721 [17]", "value": 12.9, "unit": "%"}, {"measurement": "inhibition", "setting": "HepG2 [18]", "value": "Active"}, {"measurement": "viability at 4 µM", "setting": "SMMC-7721 [19]", "value": 66.5, "unit": "%"}, {"measurement": "Activity", "setting": "HepG2 [20]", "value": 1.2, "unit": "%"}, {"measurement": "Activity", "setting": "HepG2 [21]", "value": "Dose-dependent effect"}, {"measurement": "inhibition", "setting": "RAW264.7 [22]", "value": "Active"}]}
